This is one part of a sample in which hits are shown more often than they occur.
E coli WT inh – blocks growth of wild type E. coli BW25113; E. coli BW25113 growth inhibition, OD600; inhibition, % at 10 µM; hit rate 0.05% among 20,000; AID 552; in the data active means inhibition above about 40%;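 further: bacteria exposed to compound for 20 hours at 37 °C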
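Material: bacterial strain in a whole-cell growth screen; Amount: inoculum from a 1:1000 dilution of a 1.5 h subculture; Buffer or medium: LB plus kanamycin 50 µg/mL; Dosing: one dose, 10 µM final; Times: compound exposure of 20 h at 37 °C; Measured by: absorbance at 615 nm as a measure of bacterial growth.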
Of the large screens only hits and unclear results are named; the others gave an inactive call.

Cc1csc(OCc2ccc(C#N)cc2)n1	none
C=CCOc1ccc2ccccc2c1CNc1ncn[nH]1	none
CC1=C(C(=O)OC2CCCC2)C(c2ccc(C)o2)C2=C(CC(c3cccs3)CC2=O)N1 (stereo unspecified)	none
CCOC(=O)N1CCN(C(=O)c2cn(CC)c3cc(N4CCN(C)CC4)c(F)cc3c2=O)CC1	E coli WT inh 71
CCOC(=O)c1cn(CC)c2cc(N3CCOCC3)c(F)cc2c1=O	none
CC(C)(C)C(=O)CNS(=O)(=O)c1ccc(S(=O)(=O)NC2CCCC2)cc1	none
NC(=O)C1CCN(C(=O)CSc2nc3c(c(-c4ccccc4)n2)CCCC3)CC1	none
COC(=O)c1ccc(CNC(=O)COc2ccccc2Br)o1	none
COC(=O)C1CCN(C(=O)C2CCCCC2)CC1	none
Cn1c(=O)cc(SCC(=O)NCc2cccnc2)c2ccccc21	none
CCOC(=O)COc1ccc(S(=O)(=O)NCCC2=CCCCC2)cc1	none
CC(CCc1ccccc1)NC(=O)CSc1nc(N)cc(N)n1 (stereo unspecified)	none
CSC1=C(C#N)C(C)CC(=O)N1 (stereo unspecified)	none
COc1ccc(N2CCN(CCCNS(=O)(=O)c3c(C)noc3/C=C/N(C)C)CC2)cc1	none
COc1ccc(S(=O)(=O)N(CC(=O)NC2CC2)c2ccc(C)cc2)cc1OC	none
CCn1cc(C(=O)O)c(=O)c2cc(F)c(N3CCNCC3)nc21	E coli WT inh 75
CC(=O)N(CC(C)(C)CC=C(C)C)c1ccccc1	none
CCCOc1ccc(C2C(C(=O)c3ccco3)=C(O)C(=O)N2CCCn2ccnc2)cc1 (stereo unspecified)	none
CCOc1ccc(C(C)(C)C)cc1S(=O)(=O)N1CC(C)OC(C)C1 (stereo unspecified)	none
CCN(CC(=O)Nc1ccc2c(c1)CCC2)Cc1nc2ccccc2c(=O)[nH]1	none
CCCCN(CCCC)CCNC(=O)Cc1nc2c(c(=O)[nH]c(=O)n2C)n1C	none
COC(=O)c1sccc1NC(=O)CN1CCN(c2ccc(F)cc2)CC1	none
CCOC(=O)N1CCN(C(=O)CCc2ccc(S(=O)(=O)NCCc3ccccc3)cc2)CC1	none
CC1CCc2cc(F)cc3c(=O)c(C(=O)O)cn1c23 (stereo unspecified)	E coli WT inh 44
CCn1cc(C(=O)O)c(=O)c2ccc(C)nc21	none
c1ccc(Cc2nn3c(-c4ccncc4)nnc3s2)cc1	none
O=C(O)C1C2C=CC(C2)C1C(=O)Nc1ccc(C(=O)N2CCCCC2)c(Cl)c1 (stereo unspecified)	none
CCOC(=O)N1CCN(c2cc3nccnc3cc2F)CC1	none
COc1ccc(Cl)cc1NC(=O)CSc1nncn1-c1cccnc1	none
CC(C)CNc1oc(-c2ccc(F)cc2)nc1C#N	none
CCOC(=O)Cc1csc2nc3sc(C)c(C)c3c(=O)n12	none
Cc1cc2c(cc(C(=O)NCc3cccnc3)n2Cc2ccc(Cl)cc2)o1	none
COC(=O)c1ccccc1NC(=O)N1CCN(C(=O)c2ccco2)CC1	none
CCN(CC)S(=O)(=O)c1ccc2[nH]cc(C(=O)NCCC3=CCCCC3)c(=O)c2c1	none
Cc1nn(-c2ccccc2)c(C)c1NS(=O)(=O)c1ccccc1	none
CCCCOc1ccc(Cl)cc1CSc1nnc(CC)n1N	none
CCn1cc(C(=O)OCc2ccc(F)cc2)c(=O)c2ccc(C)nc21	none
O=C(NCc1cccs1)c1csc2ccccc12	none
O=C(NC1=NC2CCCCC2N1)c1ccccc1 (stereo unspecified)	none
CN1CCN(S(=O)(=O)c2ccc(Sc3nnc(-c4cccs4)n3-c3ccccc3)nc2)CC1	none
CCN1CCN(c2cc3c(cc2F)c(=O)c(C(=O)O)cn3C2CC2)CC1	E coli WT inh 72
O=C1C2CC=CCC2C(=O)N1c1ccc(Cc2ccncc2)cc1 (stereo unspecified)	none
CNC(=O)CN(c1ccc(C(C)C)cc1)S(C)(=O)=O	none
CC(=O)Oc1ccc(NC(=O)CSc2ccccc2)cc1	none
CN1CCN(C(=O)C2CC(c3c(F)cccc3Cl)=NO2)CC1 (stereo unspecified)	none
CC1CCc2cc(F)cc3c(O)c(C(=O)NCC4CCCO4)c(=O)n1c23 (stereo unspecified)	none
CCC(=O)Nc1ccc(S(=O)(=O)Nc2cccc(C)c2)cc1OC	none
COc1cc(OC)cc(C(=O)N2c3ccc(F)cc3CCC2C)c1 (stereo unspecified)	none
O=S1(=O)C=C(Sc2nnc(-c3ccccc3)o2)c2ccccc21	none
O=C(NCc1ccco1)c1cccc(S(=O)(=O)N2CCCCC2)c1	none
O=C(c1ccco1)N1CCN(S(=O)(=O)Cc2ccc(Cl)cc2)CC1	none
Cn1c(-c2ccc(F)cc2)cnc1SCC(=O)Nc1ccccc1N1CCOCC1	none
CCC(=O)N1CCN(c2ccc(Cl)cc2NC(=O)c2ccc(Br)o2)CC1	none
COc1cc(C)c(Br)cc1S(=O)(=O)N1CCCC1	none
Cc1nonc1OCCNC(=O)C12CC3CC(CC(C3)C1)C2	none
COc1ccc(C)cc1S(=O)(=O)N(CC(N)=O)Cc1ccccc1	none
COc1cc(NS(C)(=O)=O)c(OC)cc1NC(=O)c1ccccc1	none
Cn1nc(-c2ccc(N3CCOCC3)c(NC(=O)COc3ccccc3)c2)c2ccccc2c1=O	none
Cc1ccc(NC(=O)CN(C)S(=O)(=O)c2cccc3nsnc23)cc1Cl	none
CCN1CCN(C(=O)c2cn(CC)c3ccc(S(=O)(=O)N(C)C)cc3c2=O)CC1	none
CC(=O)N(C)C1(c2nnnn2CCOC(=O)Nc2cccc3ccccc23)CCCC1	none
Cc1ccc(S(=O)(=O)Nc2ccc3nc(-c4cccn4C)[nH]c3c2)cc1	none
O=S(=O)(NC1CCCCC1)c1ccc(Cl)s1	none
CCN(C(=O)c1cccc(F)c1)c1ccccc1C	none
O=C(CSc1nnc(-c2ccncc2)n1-c1ccc(Cl)cc1)N1CCOCC1	none
COc1ccc(OC)c(-n2nnnc2SCC(=O)NCc2ccc3c(c2)OCO3)c1	none
Cn1nnc(NC(=O)COc2ccc(C3CCCCC3)cc2)n1	none
CN(CC(=O)Nc1nccs1)S(=O)(=O)c1ccc(F)cc1	none
CC1=C(C#N)C(C(F)(F)F)(C(F)(F)F)N=C(c2ccco2)N1	none
O=C(COc1ccc(Cl)cc1Cl)NC(=O)N1CCOCC1	none

From PubChem BioAssay
